In data set [1] the test system is T-cell. In words: Effect on proliferation of human T cell expressing Vgamma9Vdelta2 receptor in cynomolgus monkey co-treated with IL2 assessed as circulating T cells in blood at 5 mg/kg, iv. The data set is classed as functional, organism-based. Details: dose 5 mg/kg. In a few lines:
(§1)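 Purpose-bred cynomolgus monkeys (7 male, 7 female, 1.8–3.5 kg) got an i.v. bolus in Ringer lactate, with IL-2 0.6 M IU s.c. daily for 5 days. Blood was taken predose and on days 4, 5, 7, 11 and 14. Whole-blood flow cytometry used anti-Vγ9, CD3 and CD69 staining, red-cell lysis and counting fluorospheres for absolute counts.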

Data set [2] is described as follows: Chemical stability assessed as degradation at 60 degC after 24 hrs. Type of data set: physicochemical. The conditions noted are these: read-out: Activity. The method in brief:
(§2)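 Pyrophosphate analogue tested as 0.3 mM solution and pyrophosphonate analogue as 0.5 mM solution under the stated temperature, 0.1 N HCl or H2O2 stress. Degradation was measured by ionic chromatography with conductometric detection and estimated as % of relative area.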

Data set [3] can be described thus: Chemical stability at 4 degC after 7 days. The data set is classed as physicochemical. Conditions: 168 h. In a few lines:
as §2

A short description of data set [4]: Chemical stability assessed as degradation in 3% H2O2 at 60 degC after 2 hrs. Type of data set: physicochemical. The conditions noted are these: read-out: Activity. In a few lines:
as §2

A short description of data set [5]: Agonist activity at human Vgamma9Vdelta2 receptor expressed in T cells assessed as stimulation of TNFalpha release by ELISA. Conditions: T-cell. Type of data set: functional, cell-based. (In general: ELISA stands for enzyme-linked immunosorbent assay.)
Data set [6] can be described thus: Chemical stability assessed as degradation at 25 degC after 7 days. The data set is classed as physicochemical. The conditions noted are these: 168 h. The method in brief:
as §2

The subject of data set [7] is Rattus norvegicus. Description: Drug level in iv dosed rat assessed as recovered compound after 7 days. Type of data set: ADME, organism-based. Conditions: in vivo, 168 h.
In data set [8] the test system is T-cell. In words: Effect on proliferation of human T cell expressing Vgamma9Vdelta2 receptor in cynomolgus monkey co-treated with IL2 assessed as circulating T cells in blood at 0.02 mg/kg, iv. The data set is classed as functional, organism-based. Set-up: dose 0.02 mg/kg. The method in brief:
(§3)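 Cynomolgus monkeys were dosed i.v. in Ringer lactate, either as a 30 min infusion (50 mL) or as a bolus depending on the series, with IL-2 0.6 M IU s.c. daily for 5 days. Blood was sampled predose and on days 4, 5, 7, 11 and 14. Circulating γδ-cells were counted by flow cytometry (Vγ9/CD3/CD69 staining, counting beads).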

The subject of data set [9] is T-cell. In words: Effect on proliferation of human T cell expressing Vgamma9Vdelta2 receptor in cynomolgus monkey co-treated with IL2 assessed as circulating T cells in blood at 10 mg/kg, iv. Type of data set: functional, organism-based. Set-up: dose 10 mg/kg. The method in brief:
as §1

Data set [10] is described as follows: Effect on proliferation of human T cell expressing Vgamma9Vdelta2 receptor in cynomolgus monkey co-treated with IL2 assessed as circulating T cells in blood at 2.5 mg/kg, iv. The data set is classed as functional. The method in brief: as §3
Data set [11] can be described thus: Drug level in iv dosed rat assessed as excreted compound in urine. The data set is classed as ADME, organism-based. The conditions noted are these: read-out: Drug uptake.

SMILES strings stand for the structures. Activity calls are given as the source filed them. The rule behind the calls is not given here. Bounds are passed on as bounds.

For orientation: EC50 means the midpoint of the concentration-response curve. `C/C(=C\COP(=O)(O)OP(=O)(O)O)CO`: the outcome in data set [1], in data set [8] and in [9] was Active. The degraded at 24 h in [2] came to 14%. In addition, the Stability result in data set [3] was “Stable”. In addition, the degraded at 2 h in [4] turned out to be 4%. The EC50 in [5] stood at 0.00039 µM. Moreover, the degradation in data set [6] turned out to be 5%. The Drug uptake in data set [7] was 80%. Also, in [10], the Activity came out at 40%. Also, the dose excreted in data set [11] was 50%.
Regarding `CC(O)(CBr)CCOP(=O)(O)OP(=O)(O)O` (configuration not stated) [BROMOHYDRIN PYROPHOSPHATE], the EC50 in data set [5] was 0.0239 µM.
As for `C/C(=C/CO)COP(=O)(O)OP(=O)(O)O`, in [5], the EC50 was > 100 µM.
Still for that read-out and setting: the value for `C/C(=C/CO)CCP(=O)(O)OP(=O)(O)O` was > 100 µM.
As for `C/C(=C/COP(=O)(O)OP(=O)(O)O)CO`, the EC50 in data set [5] was 0.252 µM.
Same read-out and setting: for `C/C(=C/CO)CCP(=O)(O)O` the value was > 100 µM; for `C/C(=C\CO)COP(=O)(O)OP(=O)(O)O`, 0.0935 µM.

(Values after ChEMBL document CHEMBL1142304, “Synthesis and biological activity of phosphonate analogues and geometric isomers of the highly potent phosphoantigen (E)-1-hydroxy-2-methylbut-2-enyl 4-diphosphate” (J Med Chem, 2008).)
